This note sets out measurements from PubChem BioAssay.

Assay [1] can be described thus: inhibitors of TNFa-induced NFkB p65 translocation, primary screen, imaging, HUVEC, MLSMR starter and 10KST1 sets (AID 438;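 active = inhibition above 20% together with a positive visual image hit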;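 note: compound added about 3h40 before a 20 min TNFalpha stimulation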;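 for inhibition: signal is the nuclear over cytoplasmic p65 intensity ratio per well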). The conditions noted are these: HUVEC TNFa-induced p65 nuclear translocation; cell count: measured here: nuclei count (cytotoxicity indicator), at 2.08 µM; inhibition: at 2 µM, stronger effect = higher value, 0% TNFa-plus-vehicle, 100% no-TNFa wells.
A short description of assay [2]: endothelial E-selectin expression blockers – imaging, HUVEC, immunofluorescence, MLSMR starter and 10KST1 sets, primary screen (AID 487;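 active = visually confirmed hit in the image check and inhibition above 20%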;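 for inhibition: signal is fraction of cell area covered by stained E-selectin grains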;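 for nuclei count: 100% = median nuclei count of all wells on the same plate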). Particulars: HUVEC TNFalpha-induced E-selectin immunofluorescence imaging, at 2 µM; inhibition: stronger effect = higher value; nuclei count: measured here: cell number, toxicity.
Assay [3] is described as follows: Primary imaging screen for DUSP6 inhibitors that restore phospho-Erk in transfected HeLa cells, chemical complementation (AID 609).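 For inhibition: phospho-Erk level distribution per well compared with pooled transfected vehicle control wells.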 The conditions noted are these: HeLa MKP-3 transfected, phospho-Erk imaging KS statistic, at 10 µM, cells stimulated with TPA for 15 min.
Assay [4] has as its target Dual specificity protein phosphatase 6 (Homo sapiens) (UniProt Q16828). The assay is described as above. Particulars: HeLa MKP-3 transfected, phospho-Erk imaging KS statistic; at 10 µM; stronger effect = higher value; cells stimulated with TPA for 15 min.
Assay [5] addresses Voltage-gated potassium channel subunit beta-2 (Rattus norvegicus) (UniProt P62483). Put plainly: inhibitors of rat Kvbeta2 reductase activity – biochemical, NADPH fluorescence, primary screen (AID 622;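 active = fluorescence slope higher than the sample average by over 3 SD, cut at about -0.22 in these data, passing the limit was not always enough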;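 note: slope of raw intensity against log time taken from 70 to 1610 s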). Particulars: recombinant KvBeta, 4-cyanobenzaldehyde reduction, at 10 µM, stronger effect = higher value.
Assay [6] has the same target. Put plainly: enhancers of rat Kvbeta2 NADPH turnover – biochemical, NADPH fluorescence, primary screen (AID 623;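 active = NADPH fluorescence slope more negative than the mean of all samples by about 3 SD, 99.7% confidence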;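 note: fluorescence intensity change per second fitted from 20 to 320 s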). The conditions noted are these: Recombinant KvBeta, NADPH fluorescence decrease slope, 10 min; at 10 µM; stronger effect = lower value.
In assay [7] the target is Alpha-2C adrenergic receptor (Homo sapiens) (UniProt P18825). Put plainly: compounds altering alpha2C-coupled GIRK flux – cell-based, HEK293 alpha2C/GIRK1/2, thallium flux, primary screen (AID 624;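 active = fluorescence slope after compound addition differing from the mean of all screened samples at 99.7% confidence, in either direction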;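 note: slope of fluorescence ratio to pre-addition baseline per second over 15 to 24 s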). Particulars: thallium flux BTC fluorescence, at 10 µM, actives lie on both sides.
Chain of Alpha-2C adrenergic receptor (Homo sapiens) (P18825 whole entry, looked up): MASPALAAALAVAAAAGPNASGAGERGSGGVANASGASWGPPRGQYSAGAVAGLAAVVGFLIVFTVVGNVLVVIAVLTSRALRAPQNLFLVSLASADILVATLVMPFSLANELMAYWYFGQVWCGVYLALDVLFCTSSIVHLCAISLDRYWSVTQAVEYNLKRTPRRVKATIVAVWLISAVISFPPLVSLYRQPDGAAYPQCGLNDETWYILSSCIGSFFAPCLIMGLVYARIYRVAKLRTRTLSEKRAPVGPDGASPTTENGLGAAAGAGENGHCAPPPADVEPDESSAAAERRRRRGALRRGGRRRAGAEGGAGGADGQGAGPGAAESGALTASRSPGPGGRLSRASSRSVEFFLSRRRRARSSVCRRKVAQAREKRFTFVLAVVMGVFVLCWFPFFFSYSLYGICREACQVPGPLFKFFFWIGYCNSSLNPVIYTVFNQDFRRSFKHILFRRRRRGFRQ
Assay [8] in a line: inhibitors of larval lipid processing in zebrafish, primary screen, whole organism, PED6 fluorescence, gall bladder and intestine (AID 686;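 active = a full or partial loss of lipid-probe fluorescence in the fish gall bladder, intestine or both, judged by eye; inactive = no fluorescence loss, or compound toxic to the fish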;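 note: larvae 5 to 7 days old with five fish per well; signal comes from phospholipase A2 cleavage of quenched PED6 carried via bile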). Particulars: Zebrafish larvae PED6 lipid processing, fluorescence scoring; screened at 20 µM (by protocol). The method, boiled down: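 System: live zebrafish larvae aged 5-7 days, whole organism; measure: graded gall bladder and intestinal fluorescence inhibition per well; incubation: overnight exposure; reagent: ingested quenched lipid PED6 at 100 nM; signal: By-eye fluorescence microscopy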

The nature of assay [9]: loss of swimming-algae plug formation – whole organism, Chlamydomonas reinhardtii, WT vs cilia-less mutant, absorbance, 96-well, primary screen (AID 463189;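 active = inhibition at or above 50% relative to wild type and mutant plate controls; inactive = inhibition below 50%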;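 note: 0% = wild type cc124 cells in DMSO and 100% = ciliumless bld1 mutant cells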). Particulars: Chlamydomonas reinhardtii gravitaxis, OD600 absorbance, 2 days; at 10 µM; stronger effect = higher value.
The mark [10] stands for this setting: measured here: cell density z-score.
Setting [11] is: measured here: nuclear c-Myc green intensity z-score.
Where [12] appears, read: measured here: nuclear pErk red intensity z-score, stronger effect = higher value.

The term inhibition denotes the relative decrease from the control value, in per cent.

Active and inactive are the calls of the source.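 Rule for the calls, unless noted: active = compounds giving at least 50% inhibition in the cell-based MKP-3 phosphatase rescue imaging test; inactive = the rest.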

Chain of Voltage-gated potassium channel subunit beta-2 (Rattus norvegicus) (P62483 whole entry, looked up): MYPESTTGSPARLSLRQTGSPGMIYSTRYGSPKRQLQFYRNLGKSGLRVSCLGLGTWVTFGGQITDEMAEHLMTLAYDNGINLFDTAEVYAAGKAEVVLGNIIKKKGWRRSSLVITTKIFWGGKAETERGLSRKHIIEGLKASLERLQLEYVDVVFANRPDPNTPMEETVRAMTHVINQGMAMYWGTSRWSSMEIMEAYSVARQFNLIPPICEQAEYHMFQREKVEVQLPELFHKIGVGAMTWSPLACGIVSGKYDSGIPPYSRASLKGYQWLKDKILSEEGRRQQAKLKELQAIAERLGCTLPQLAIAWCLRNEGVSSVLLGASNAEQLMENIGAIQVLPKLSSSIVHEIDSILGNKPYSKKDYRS
Chain of Dual specificity protein phosphatase 6 (Homo sapiens) (Q16828 whole entry, looked up): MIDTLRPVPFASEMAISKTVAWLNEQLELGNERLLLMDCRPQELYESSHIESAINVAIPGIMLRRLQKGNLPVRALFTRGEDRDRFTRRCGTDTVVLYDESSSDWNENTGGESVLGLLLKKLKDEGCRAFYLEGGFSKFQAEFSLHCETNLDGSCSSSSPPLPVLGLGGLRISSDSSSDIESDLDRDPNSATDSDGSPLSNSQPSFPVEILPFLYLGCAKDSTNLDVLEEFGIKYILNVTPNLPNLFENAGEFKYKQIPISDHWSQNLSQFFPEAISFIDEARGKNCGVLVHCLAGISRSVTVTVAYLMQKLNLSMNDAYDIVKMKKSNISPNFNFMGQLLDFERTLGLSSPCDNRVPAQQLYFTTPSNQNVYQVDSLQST

Take `CCOC(=O)C1=C(C)NC(SCC(=O)Nc2nc(C)cs2)=C(C#N)C1c1cccs1` (centres undefined): the cell count in [1] was 540. Also, the inhibition in assay [1] was -13.4% (inactive); in [2] it was -57.8% (inactive); in assay [4], -7.28% (inactive); in [9] it was 2.72% (inactive). In addition, in assay [2], the nuclei count came to 106%. Besides, the z-score in assay [3] (setting [10]) is 1.78; in assay [3] (setting [11]), -0.812; in assay [3] (setting [12]), -0.565. The fluorescence slope in [5] is -0.472 (inactive). Further, the NADPH fluorescence slope in assay [6] is 6.5e-06 (inactive). The slope in assay [7] is 0.006 (inactive). For the same compound, the compound was called inactive in [8].

With `CC1(C)Nc2ccc(O)cc2-c2c1ssc2=S`, the cell count in assay [1] is 403. Besides, the inhibition was -28.2% (inactive) in [1], -198% (inactive) in assay [2], -0.624% (inactive) in [4] and -1.08% (inactive) in assay [9]. The nuclei count in assay [2] is 193%. The z-score was -0.436 in assay [3] (setting [10]), -0.817 in assay [3] (setting [11]) and -1.32 in assay [3] (setting [12]). Also, the fluorescence slope in assay [5] is -0.316 (inactive). Further, the NADPH fluorescence slope in assay [6] is 3.7e-06 (inactive). For the same compound, in assay [7], the slope was 0.00209 (inactive). For the same compound, in [8], the compound was called inactive.

As for `COC(=O)C1=C(C)OC(N)=C(C#N)C1c1ccc(OC)c(OC)c1OC` (centres undefined), in assay [1], the cell count came to 401. In addition, the inhibition in [1] is -10.3% (inactive); in assay [2], -52.9% (inactive); in assay [4], 26.5% (inactive); in assay [9], 42.2% (inactive). For the same compound, in [2], the nuclei count came out at 104%. Further, the z-score was 0.861 in assay [3] (setting [10]), -0.767 in assay [3] (setting [11]) and -0.967 in [3] (setting [12]). Moreover, in assay [5], the fluorescence slope was -0.557 (inactive). Also, the NADPH fluorescence slope in [6] was -8.1e-05 (inactive). The slope in [7] was 0.00455 (inactive). For the same compound, the outcome in assay [8] was inactive.

As for `Cc1cc(C(F)(F)F)nn1CC(=O)NCC1CCCO1` (centres undefined), the cell count in assay [1] was 516. In addition, the inhibition in [1] was -3.1% (inactive); in assay [2], -24% (inactive); in assay [4], -3.98% (inactive); in assay [9], 12.4% (inactive). This compound also yielded a nuclei count in [2] of 137%. Further, the z-score was -0.885 in [3] (setting [10]), 0.653 in assay [3] (setting [11]) and 1.12 in [3] (setting [12]). Besides, the fluorescence slope in assay [5] was -0.484 (inactive). For the same compound, the NADPH fluorescence slope in assay [6] is -0.000135 (inactive). For the same compound, in assay [7], the slope is 0.00552 (inactive). Further, the outcome in assay [8] was inactive.

Regarding `Cc1nnc(SCCC#N)n(CCC#N)c1=O`, the cell count in [1] stood at 585. For the same compound, the inhibition in assay [1] was -13.5% (inactive); in [2], 24.6% (inactive); in assay [4], 1.12% (inactive); in [9], 7.85% (inactive). For the same compound, in [2], the nuclei count was found to be 164%. Also, the z-score in assay [3] (setting [10]) is -0.25; in assay [3] (setting [11]), 0.45; in assay [3] (setting [12]) it was 2.53. Also, the fluorescence slope in [5] was -0.396 (inactive). In assay [6], the NADPH fluorescence slope is -3e-05 (inactive). Further, the slope in [7] is 0.00584 (inactive). For the same compound, the compound was classed as inactive in [8].

On to `COc1ccccc1-c1nn2c(-c3ccco3)nnc2s1`, for which the cell count in [1] turned out to be 544. In addition, the inhibition in assay [1] was -2.9% (inactive); in assay [2], -39.4% (inactive); in assay [4], -2.47% (inactive); in assay [9], 10.9% (inactive). In addition, in assay [2], the nuclei count was determined as 162%. Further, the z-score in assay [3] (setting [10]) is 0.365; in assay [3] (setting [11]), -0.311; in assay [3] (setting [12]), -0.198. Besides, the fluorescence slope in assay [5] is -0.42 (inactive). Also, the NADPH fluorescence slope in assay [6] is -8.7e-05 (inactive). Besides, in assay [7], the slope is 0.00698 (inactive). For the same compound, the result in assay [8] was inactive.

In the case of `Cn1c(=O)c2c(nc(SCCN3CCCCC3)n2Cc2ccc(Cl)cc2)n(C)c1=O`, the cell count in assay [1] is 498. In addition, the inhibition in [1] was -3.7% (inactive); in assay [2], -203% (inactive); in [4] it was 21% (inactive); in assay [9], 104% (active). Also, the nuclei count in assay [2] was 140%. The z-score in [3] (setting [10]) is 0.51; in assay [3] (setting [11]), -0.662; in assay [3] (setting [12]), -1.54. The fluorescence slope in [5] was -0.526 (inactive). Moreover, in assay [6], the NADPH fluorescence slope was -1.5e-05 (inactive). In assay [7], the slope is 0.00528 (inactive). For the same compound, the compound was classed as inactive in assay [8].

On to `CCc1c(C(=O)O)[nH]c2ccc(Br)cc12`, for which, in assay [1], the cell count is 581. The inhibition in [1] was -1.8% (inactive); in assay [2], -21.7% (inactive); in [4] it was -7.01% (inactive); in [9], -2.83% (inactive). This compound also registered a nuclei count in [2] of 171%. Moreover, the z-score in assay [3] (setting [10]) is -0.258; in [3] (setting [11]), -0.825; in assay [3] (setting [12]), 2.03. In addition, in assay [5], the fluorescence slope is -0.367 (inactive). In assay [6], the NADPH fluorescence slope is -5.4e-05 (inactive). In addition, in [7], the slope was 0.00495 (inactive). The compound was classed as inactive in [8].

Consider `COC(=O)CC1=NC(=O)CS1`, for which the cell count in [1] turned out to be 690. Moreover, the inhibition was -4.3% (inactive) in assay [1], -84.4% (inactive) in assay [2], -7.28% (inactive) in assay [4] and -1.11% (inactive) in [9]. The same compound came in with a nuclei count in [2] of 164%. Further, the z-score is -1.27 in [3] (setting [10]), 0.428 in assay [3] (setting [11]) and 1.11 in assay [3] (setting [12]). Also, the fluorescence slope in [5] was -0.41 (inactive). Further, in assay [6], the NADPH fluorescence slope was -8.9e-06 (inactive). Moreover, the slope in assay [7] was 0.00544 (inactive). Moreover, in assay [8], the result was inactive.

Take `CC(C)N1CC=C2C(C#N)=C(N)C(C#N)(C#N)C(c3ccccc3)C2C1` (centres undefined): in assay [1], the cell count was 535. In addition, the inhibition in assay [1] is -3.2% (inactive); in assay [2], -126% (inactive); in [4], 68.6% (inactive); in assay [9], 11.1% (inactive). For the same compound, in assay [2], the nuclei count is 218%. Also, the z-score in [3] (setting [10]) was 0.674; in assay [3] (setting [11]) it was 3.57; in [3] (setting [12]), 1.58. Also, in assay [5], the fluorescence slope was -0.366 (inactive). Besides, the NADPH fluorescence slope in assay [6] was -2.3e-05 (inactive). In assay [7], the slope was 0.000192 (inactive). Besides, the call in assay [8] was inactive.

On to `Cc1[nH]c2ccc3c(ncn3CCC#N)c2c1C`, for which the cell count in assay [1] amounted to 616. For the same compound, the inhibition in assay [1] was -7.5% (inactive); in assay [2], -48.6% (inactive); in assay [4] it was 18.2% (inactive); in assay [9], 11.7% (inactive). Moreover, the nuclei count in assay [2] amounted to 166%. Moreover, the z-score is -0.136 in assay [3] (setting [10]), 0.347 in [3] (setting [11]) and 0.974 in [3] (setting [12]). Moreover, the fluorescence slope in assay [5] is -0.5 (inactive). Besides, the NADPH fluorescence slope in assay [6] was -3.5e-05 (inactive). Further, the slope in assay [7] is 0.00512 (inactive). The compound was classed as inactive in assay [8].

Turning to `CCOc1ccc(-c2nnc3sc(COc4ccccc4)nn23)cc1`, the cell count in assay [1] worked out at 502. Also, the inhibition is -11.7% (inactive) in assay [1], -288% (inactive) in assay [2], -15% (inactive) in [4] and 53.8% (active) in assay [9]. The compound also displayed a nuclei count in assay [2] of 155%. Further, the z-score is -0.358 in [3] (setting [10]), -0.85 in [3] (setting [11]) and 1.78 in assay [3] (setting [12]). The fluorescence slope in [5] was -0.405 (inactive). For the same compound, in [6], the NADPH fluorescence slope was -0.000151 (inactive). The slope in assay [7] was 0.00528 (inactive). The result in assay [8] was inactive.

Turning to `CC1CN(C2CCN(C(=O)COc3ccccc3)CC2)CC(C)O1` (centres undefined), the cell count in assay [1] was 357. For the same compound, the inhibition in [1] was -12.6% (inactive); in assay [2], -160% (inactive); in assay [4], 1.75% (inactive); in assay [9], -3.28% (inactive). Further, in assay [2], the nuclei count is 111%. Also, the z-score in assay [3] (setting [10]) was -0.694; in assay [3] (setting [11]), 1.72; in assay [3] (setting [12]) it was -2.62. Moreover, the fluorescence slope in assay [5] was -0.455 (inactive). Besides, the NADPH fluorescence slope in assay [6] was -1.3e-05 (inactive). The slope in assay [7] was 0.00556 (inactive). In addition, the result in [8] was inactive.
